Measured values reported in ChEMBL document CHEMBL1153061, “Synergism of virtual screening and medicinal chemistry: identification and optimization of allosteric antagonists of metabotropic glutamate receptor 1” (Bioorg Med Chem, 2009).
Calls of active or inactive are those of the source. The rule behind the calls is not given here.

Legend:
[1] = biological target: T1, Metabotropic glutamate receptor 1 (Rattus norvegicus, UniProt P23385); assay: Displacement of [3H]E-3-(2-chloro-8-methylquinolin-3-yl)-1-(thiophen-2-yl)prop-2-en-1-one from mGluR1 in rat cerebellar membrane after 14 to 16 hrs by scintillation counting; assay type: cell membranes, Cerebellum
T1 sequence (P23385 whole entry): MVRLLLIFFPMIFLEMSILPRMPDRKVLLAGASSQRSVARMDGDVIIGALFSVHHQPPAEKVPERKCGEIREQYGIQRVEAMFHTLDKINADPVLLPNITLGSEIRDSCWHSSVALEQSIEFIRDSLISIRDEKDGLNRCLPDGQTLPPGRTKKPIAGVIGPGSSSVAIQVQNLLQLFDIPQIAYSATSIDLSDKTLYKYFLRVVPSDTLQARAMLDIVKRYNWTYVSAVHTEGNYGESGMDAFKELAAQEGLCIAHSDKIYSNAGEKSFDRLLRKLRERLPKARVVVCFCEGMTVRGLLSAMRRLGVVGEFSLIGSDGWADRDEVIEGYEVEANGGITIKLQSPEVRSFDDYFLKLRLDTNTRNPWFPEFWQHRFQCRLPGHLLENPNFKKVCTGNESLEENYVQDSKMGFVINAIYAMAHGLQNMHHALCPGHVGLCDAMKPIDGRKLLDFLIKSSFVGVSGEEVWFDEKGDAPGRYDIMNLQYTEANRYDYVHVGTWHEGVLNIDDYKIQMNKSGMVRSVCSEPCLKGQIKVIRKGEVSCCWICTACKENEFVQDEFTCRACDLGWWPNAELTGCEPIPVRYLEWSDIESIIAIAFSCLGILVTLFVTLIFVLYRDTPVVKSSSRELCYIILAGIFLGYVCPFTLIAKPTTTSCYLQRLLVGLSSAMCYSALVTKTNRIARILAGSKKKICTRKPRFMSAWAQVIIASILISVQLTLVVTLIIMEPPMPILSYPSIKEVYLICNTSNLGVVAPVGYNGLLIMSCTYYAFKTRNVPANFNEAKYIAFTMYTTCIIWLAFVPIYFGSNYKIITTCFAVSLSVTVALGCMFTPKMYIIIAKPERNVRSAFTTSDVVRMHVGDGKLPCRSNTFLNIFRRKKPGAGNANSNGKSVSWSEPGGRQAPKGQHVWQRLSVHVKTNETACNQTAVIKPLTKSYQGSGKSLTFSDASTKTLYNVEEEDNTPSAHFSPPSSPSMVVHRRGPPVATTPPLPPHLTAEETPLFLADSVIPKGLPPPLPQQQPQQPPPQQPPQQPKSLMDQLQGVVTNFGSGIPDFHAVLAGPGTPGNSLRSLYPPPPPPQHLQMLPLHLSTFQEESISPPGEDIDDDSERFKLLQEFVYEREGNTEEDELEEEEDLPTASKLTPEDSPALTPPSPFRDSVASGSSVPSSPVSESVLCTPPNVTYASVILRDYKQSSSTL

[2] = biological target: T1, Metabotropic glutamate receptor 1; assay: Allosteric antagonist activity at mGluR1 in Sprague-Dawley rat cerebellar granule cells assessed as accumulation of [3H]inositol phosphate by liquid scintillation counting; assay type: functional
Procedure, shortened: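 Cerebellar granule cells from P8 Sprague Dawley rats grown in BEM with 10% foetal calf serum and 2 mM glutamine. At 6 DIV switched to inositol-free DMEM with [3H]-myo-inositol (0.5 µCi/100 µl/well) for 48 h. Cells preincubated 15 min at 37 °C in Locke's buffer (20 mM LiCl, pH 7.4), then 45 min with agonists/test ligands. Lysed with 0.1 M HCl 10 min on ice. Inositol phosphates isolated on formate columns, eluted with 1 M ammonium formate/0.1 M formic acid, counted by liquid scintillation.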

[3] = biological target: Metabotropic glutamate receptor 5 (Rattus norvegicus, UniProt P31424); assay: Displacement of [3H]MPEP from mGluR5 in rat cortical membrane after 60 mins by liquid scintillation counting; assay type: cell membranes
Sequence of Metabotropic glutamate receptor 5 (P31424 whole entry): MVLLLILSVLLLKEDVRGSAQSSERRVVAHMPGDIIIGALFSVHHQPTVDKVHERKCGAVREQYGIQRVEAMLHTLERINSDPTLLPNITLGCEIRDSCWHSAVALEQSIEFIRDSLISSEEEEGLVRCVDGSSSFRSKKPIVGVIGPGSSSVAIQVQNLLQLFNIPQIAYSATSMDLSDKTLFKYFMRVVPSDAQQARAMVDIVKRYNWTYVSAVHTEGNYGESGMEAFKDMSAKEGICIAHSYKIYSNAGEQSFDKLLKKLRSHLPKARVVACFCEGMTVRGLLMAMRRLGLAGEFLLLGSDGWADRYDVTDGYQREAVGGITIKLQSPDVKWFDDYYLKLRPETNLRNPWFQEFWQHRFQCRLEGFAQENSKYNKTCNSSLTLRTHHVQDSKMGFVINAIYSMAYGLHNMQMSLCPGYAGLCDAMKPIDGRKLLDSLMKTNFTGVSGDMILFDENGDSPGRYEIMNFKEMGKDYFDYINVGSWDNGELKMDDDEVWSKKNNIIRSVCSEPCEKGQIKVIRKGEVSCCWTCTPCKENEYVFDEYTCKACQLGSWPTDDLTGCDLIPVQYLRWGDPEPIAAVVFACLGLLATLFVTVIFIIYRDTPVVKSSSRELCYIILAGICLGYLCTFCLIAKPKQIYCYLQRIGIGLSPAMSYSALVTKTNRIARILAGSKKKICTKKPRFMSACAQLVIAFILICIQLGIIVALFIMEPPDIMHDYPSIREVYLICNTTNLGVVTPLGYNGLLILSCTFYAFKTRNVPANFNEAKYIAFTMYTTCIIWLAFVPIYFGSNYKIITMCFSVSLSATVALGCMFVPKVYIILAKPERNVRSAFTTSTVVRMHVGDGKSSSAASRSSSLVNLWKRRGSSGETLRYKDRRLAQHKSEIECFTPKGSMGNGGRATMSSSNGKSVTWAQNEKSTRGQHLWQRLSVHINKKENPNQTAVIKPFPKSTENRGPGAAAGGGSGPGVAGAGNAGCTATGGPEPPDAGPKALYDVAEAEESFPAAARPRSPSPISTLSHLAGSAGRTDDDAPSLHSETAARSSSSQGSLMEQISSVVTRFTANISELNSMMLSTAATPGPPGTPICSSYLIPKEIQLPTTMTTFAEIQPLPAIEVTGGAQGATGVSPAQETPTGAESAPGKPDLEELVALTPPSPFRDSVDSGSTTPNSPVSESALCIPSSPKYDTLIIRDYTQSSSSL
Procedure, shortened: (§1)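 Rat cortical membranes, 125–250 µg protein, incubated with 5 nM [3H]-MPEP (50.2 Ci/mmol) and varying concentrations of test agent. Filters rinsed, and bound radioactivity counted by liquid scintillation.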

Rattus norvegicus = species on record: Rattus norvegicus; assay: Selectivity ratio of Ki for mGluR5 in rat cortical membrane to Ki for mGluR1 in rat cerebellar membrane; assay type: cell membranes
[4] = biological target: Metabotropic glutamate receptor 5 (Rattus norvegicus) (UniProt P31424); assay: Binding affinity to GluR5 in rat cortical membrane up to 10 uM; assay type: cell membranes; procedure, shortened: as §1
Sequence of Metabotropic glutamate receptor 5 (Rattus norvegicus) (P31424 21-1203 limits assumed): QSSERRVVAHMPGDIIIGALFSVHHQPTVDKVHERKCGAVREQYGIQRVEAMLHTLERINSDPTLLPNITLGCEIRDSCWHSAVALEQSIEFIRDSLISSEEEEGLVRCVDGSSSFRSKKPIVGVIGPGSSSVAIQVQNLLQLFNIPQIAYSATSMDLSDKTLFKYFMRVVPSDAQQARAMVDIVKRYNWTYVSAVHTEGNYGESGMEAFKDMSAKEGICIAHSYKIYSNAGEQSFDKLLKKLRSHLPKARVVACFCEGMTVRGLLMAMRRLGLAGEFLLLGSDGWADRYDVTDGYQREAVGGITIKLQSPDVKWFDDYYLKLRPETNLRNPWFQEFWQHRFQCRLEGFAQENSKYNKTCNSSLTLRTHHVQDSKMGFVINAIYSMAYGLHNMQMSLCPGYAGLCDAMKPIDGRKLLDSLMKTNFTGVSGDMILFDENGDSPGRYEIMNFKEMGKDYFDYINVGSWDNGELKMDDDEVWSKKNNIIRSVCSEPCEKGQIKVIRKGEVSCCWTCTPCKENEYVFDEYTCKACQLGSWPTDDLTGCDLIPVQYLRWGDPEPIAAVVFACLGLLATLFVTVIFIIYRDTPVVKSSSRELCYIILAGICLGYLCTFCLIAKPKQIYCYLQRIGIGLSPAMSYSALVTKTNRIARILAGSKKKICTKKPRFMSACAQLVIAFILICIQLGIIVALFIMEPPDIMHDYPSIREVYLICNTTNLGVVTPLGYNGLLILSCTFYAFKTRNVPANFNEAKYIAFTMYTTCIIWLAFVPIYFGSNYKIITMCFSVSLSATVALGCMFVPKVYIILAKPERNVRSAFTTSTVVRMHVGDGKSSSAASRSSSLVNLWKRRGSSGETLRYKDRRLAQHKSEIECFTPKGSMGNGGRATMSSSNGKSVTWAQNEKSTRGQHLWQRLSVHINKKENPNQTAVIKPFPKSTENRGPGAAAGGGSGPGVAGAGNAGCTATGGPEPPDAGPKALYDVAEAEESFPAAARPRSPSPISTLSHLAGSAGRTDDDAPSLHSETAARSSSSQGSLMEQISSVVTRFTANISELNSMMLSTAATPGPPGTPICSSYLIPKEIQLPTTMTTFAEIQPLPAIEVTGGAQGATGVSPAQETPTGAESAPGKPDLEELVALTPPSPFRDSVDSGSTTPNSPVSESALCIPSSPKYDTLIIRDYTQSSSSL

[5] = biological target: Metabotropic glutamate receptor 1 (Homo sapiens, UniProt Q13255); assay: Binding affinity to human GluR1 by FLIPR assay
Sequence of Metabotropic glutamate receptor 1 (Homo sapiens, UniProt Q13255) (Q13255 whole entry): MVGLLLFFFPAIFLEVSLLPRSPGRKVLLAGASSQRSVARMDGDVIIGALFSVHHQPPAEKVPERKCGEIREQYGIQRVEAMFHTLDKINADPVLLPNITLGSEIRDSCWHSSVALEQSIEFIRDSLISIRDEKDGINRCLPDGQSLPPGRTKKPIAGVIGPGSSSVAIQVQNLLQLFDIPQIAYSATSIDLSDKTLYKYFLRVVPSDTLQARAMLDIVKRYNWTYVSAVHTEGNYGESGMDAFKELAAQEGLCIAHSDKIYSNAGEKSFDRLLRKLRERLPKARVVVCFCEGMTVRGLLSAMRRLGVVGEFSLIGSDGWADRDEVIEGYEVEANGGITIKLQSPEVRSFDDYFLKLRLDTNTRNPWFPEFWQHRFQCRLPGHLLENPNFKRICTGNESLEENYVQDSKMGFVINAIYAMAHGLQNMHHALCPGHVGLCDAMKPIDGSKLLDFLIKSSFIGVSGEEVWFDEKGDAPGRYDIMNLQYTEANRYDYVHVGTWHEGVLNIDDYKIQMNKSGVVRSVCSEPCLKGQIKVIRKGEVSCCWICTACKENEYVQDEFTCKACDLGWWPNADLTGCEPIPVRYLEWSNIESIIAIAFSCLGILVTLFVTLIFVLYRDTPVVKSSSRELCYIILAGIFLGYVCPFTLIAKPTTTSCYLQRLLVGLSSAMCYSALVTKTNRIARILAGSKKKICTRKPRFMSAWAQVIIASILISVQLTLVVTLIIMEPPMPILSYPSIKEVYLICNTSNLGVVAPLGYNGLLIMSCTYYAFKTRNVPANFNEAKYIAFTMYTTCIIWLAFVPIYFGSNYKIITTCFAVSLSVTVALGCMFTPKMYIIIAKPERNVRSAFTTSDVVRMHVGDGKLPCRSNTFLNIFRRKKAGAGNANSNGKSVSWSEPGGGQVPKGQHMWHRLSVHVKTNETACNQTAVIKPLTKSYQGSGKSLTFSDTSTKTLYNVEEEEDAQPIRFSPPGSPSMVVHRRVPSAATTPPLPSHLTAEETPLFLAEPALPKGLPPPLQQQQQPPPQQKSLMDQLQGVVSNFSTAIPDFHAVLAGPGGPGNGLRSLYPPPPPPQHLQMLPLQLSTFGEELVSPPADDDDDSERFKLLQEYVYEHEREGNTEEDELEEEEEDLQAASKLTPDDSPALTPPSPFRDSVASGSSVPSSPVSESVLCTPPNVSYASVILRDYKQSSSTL

[6] = Solubility in water; assay type: physicochemical; conditions: buffer

Row | SMILES | Ki [1] | IC50 [2] | Ki [3] | Ratio Ki (Rattus norvegicus) | Activity [4] | Ki [5] | solubility [6]
1 | CCCCCCOc1ccc(C(=O)Oc2ccc(C3CCCCC3)cc2)cc1 | > 40 µM | > 40 µM |  |  |  |  | 
2 | O=C(C1CC1c1cccnc1)C12CC3CC(CC(C3)C1)C2 (configuration not stated) | 7.04 µM |  | 22.9 µM | 3.26 |  |  | 
3 | CCCCC1CCC(C(=O)Oc2ccc(C(C)=O)cc2)CC1 (configuration not stated) | > 40 µM | > 40 µM |  |  |  |  | 
4 | CC(=O)c1ccc(OC(=O)c2ccc(-c3ccccc3)cc2)cc1 | > 40 µM | > 40 µM |  |  |  |  | 
5 | O=C(c1ccc(Cl)cc1)c1ccc2c(c1)CCCCO2 | > 40 µM | > 40 µM |  |  |  |  | 
6 | COc1ccc(C(=O)/C=C/c2cc3cc(C)ccc3nc2Cl)cc1 | > 40 µM | 20.5 µM | > 100 µM |  |  |  | 
7 | COc1ccc(C(=O)c2ccc(C(=O)c3ccc(C)c(OC)c3)cc2)cc1C | > 40 µM | > 40 µM |  |  |  |  | 
8 | COc1ccc(-c2cc(C)nc(-c3ccc(OC)c(Br)c3)c2)cc1Br | > 40 µM | > 40 µM |  |  |  |  | 
9 | COc1cc2c(cc1OC)C(Cc1ccccc1)=NC(C)(C)C2 | > 40 µM | > 40 µM |  |  |  |  | 
10 | CCn1c2ccccc2c2cc(/C=N/c3ccc(C)c(F)c3)ccc21 | > 40 µM | > 40 µM |  |  |  |  | 
11 | O=c1cc(-c2ccccc2)c2cc(Cl)c(OCc3ccc(F)cc3)cc2o1 | > 40 µM | > 40 µM |  |  |  |  | 
12 | O=C(/C=C/c1ccc2c(c1)OCCO2)C12CC3CC(CC(C3)C1)C2 | 0.641 µM |  | 6.23 µM | 9.72 |  |  | 
13 | Cc1ccc2nc(Cl)c(/C=C/C(=O)c3cccs3)cc2c1 | 9.93 µM | 0.74 µM | > 100 µM |  |  |  | 
14 | Cc1ccc2cc(/C=C/C(=O)c3c(C)coc3C)c(Cl)nc2c1 | > 40 µM | > 40 µM | > 100 µM |  |  |  | 
15 | O=c1cc(-c2ccccc2)c2ccc(OCc3ccc(F)cc3)cc2o1 | > 40 µM | 23.9 µM |  |  |  |  | 
16 | O=C(/C=C/c1cnc2ccccc2c1)C12CC3CC(CC(C3)C1)C2 | 0.021 µM |  | 0.807 µM | 29.9 |  |  | 
17 | O=C(c1ccccc1)c1ccc(/N=C/c2ccc(Br)cc2)cc1 | > 40 µM | > 40 µM |  |  |  |  | 
18 | CCCCCc1ccc(-c2ccc(OC(=O)C3CCC(CC)CC3)cc2)nc1 (configuration not stated) | > 40 µM | 22.5 µM |  |  |  |  | 
19 | COc1ccc(C(=O)/C=C/c2ccc(OC3CSC3)cc2)cc1 | > 40 µM | > 40 µM |  |  |  |  | 

Row | SMILES | Ki [1] | IC50 [2] | Ki [3] | Ratio Ki (Rattus norvegicus) | Activity [4] | Ki [5] | solubility [6]
20 | Cc1ccc2cc(/C=C/C(=O)c3cccs3)c(Cl)nc2c1 | 17.2 µM | 2.97 µM | > 100 µM |  |  |  | 
21 | CCCCOc1ccc(-c2nnc(-c3ccc(-c4ccccc4)cc3)s2)cc1 | > 40 µM | 28.4 µM |  |  |  |  | 
22 | O=C(/C=C/c1cnc2ccccc2c1)C1CC1 | > 100 µM |  | > 100 µM |  |  |  | 
23 | CCOc1ccc(C(=O)/C=C/c2ccc(OCc3ccc(Cl)cc3Cl)cc2)cc1 | > 40 µM | > 40 µM |  |  |  |  | 
24 | CC(CC(=O)c1ccc2c(c1)OCCO2)c1ccccc1 (configuration not stated) | 36.2 µM | 10.6 µM |  |  |  |  | 
25 | Cc1ccc2nc(Cl)c(/C=C/C(=O)c3ccccc3)cc2c1 | 9.18 µM | 1.7 µM | > 100 µM |  |  |  | 
26 | COc1ccc(C(=O)/C=C/c2cc3ccc(C)cc3nc2Cl)cc1 | > 40 µM | 39.3 µM | > 100 µM |  |  |  | 
27 | CC(Oc1ccc2c(c1)oc(=O)c1ccccc12)c1ccccc1 (configuration not stated) | > 40 µM | > 40 µM |  |  |  |  | 
28 | COc1ccc(/C=C/C(=O)C23CC4CC(CC(C4)C2)C3)cc1C | 0.294 µM |  | 5.15 µM | 17.5 |  |  | 
29 | O=C(C1CC1c1cnc2ccccc2c1)C12CC3CC(CC(C3)C1)C2 (configuration not stated) | 0.137 µM |  | > 100 µM | > 730 | inactive |  | 
30 | O=C(/C=C/c1ccc(Cl)cc1)c1ccc(Oc2ccccc2)cc1 | > 40 µM | 30 µM |  |  |  |  | 
31 | O=C(C1CC1c1ccc(N2CCOCC2)nc1)C12CC3CC(CC(C3)C1)C2 (configuration not stated) | 0.024 µM |  | 27.8 µM | 1160 |  | 110 nM | Soluble
32 | O=c1cc(-c2ccccc2)c2ccc(OCc3cccc(Oc4ccccc4)c3)cc2o1 | > 40 µM | > 40 µM |  |  |  |  | 
33 | Cc1cccc2cc(/C=C/C(=O)c3ccccc3)c(Cl)nc12 | > 40 µM | 8.5 µM | > 100 µM |  |  |  | 
34 | Cc1ccc(C(=O)c2ccc(Oc3ccccc3)cc2)cc1C | > 40 µM | 15.3 µM |  |  |  |  | 
35 | CC(C)(C)C(=O)/C=C/c1cnc2ccccc2c1 | 5.23 µM |  | 30.6 µM | 5.9 |  |  | 
36 | CCCCCCc1cc2c3c(c(=O)oc2cc1OC)CCC3 | > 40 µM | 23.9 µM |  |  |  |  | 
37 | COc1ccc(C2CC2C(=O)C23CC4CC(CC(C4)C2)C3)cn1 (configuration not stated) | 0.304 µM |  | 18.4 µM | 60.5 |  |  | 
